B1: tRNA (parent)
chain: GUUCCGUUGGCGUAAUGGUAACGCGUCUCCCUCCUAAGGAGAAGACUGCGGGUUCGAGUCCCGUACGGAACG

This sample holds only a part of the variants without activity.

This data set covers variants of B1. In words: yeast fitness relative to wild type (ratio to wild type); higher = fitter; tRNA-Arg(CCU), competitive growth, 37 C, YPD. An outline of the steps: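 Start and end populations of a pooled competition were compared by 100-nucleotide paired-end sequencing of gene amplicons. The Saccharomyces cerevisiae strains carried tRNA-Arg(CCU) gene variants at the native genomic locus, synthesised with a 3% per-site mutation rate at 69 sites, and competed in YPD at 37°C for 24 hours in six parallel replicates. Darwinian fitness relative to wild type was based on the change in genotype frequencies. Genotypes required ≥ 100 starting reads, and estimates < 0.5 were set to 0.5.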
For GUUCCAUUGGCGUAAUGGUAACGCGUUUCCCUCCUAAGGAGAAGACUGCGGGUUCGUGUCCCGUACGGAACG [G6A C27U A57U], the yeast fitness was 0.544. With GUUGCGUCGGCGUAAUGGUAACGCGUCUCCGUGCUAAGGAGAAGACUGCGGGUUCGACUUCCGUACGGACCG [C4G U8C C31G C33G G58C C60U A70C] the figure was no more than 0.5; with GUUCCGUUGGCGUAAUGGUAAGGCGUCUCCCUCCCAAGGAGAAGACUGCGGGUUCGCGUCCCGUACGGAACG [C22G U35C A57C], 0.61; with GUUCCGUUAGCGUAAUGGUAACGCGUCUCCCUCCUAAGGAGAAGACUGCGGGUUCAAGUCCCGUACGGAACG [G9A G56A], 1. The value for GUUCUGUUGGCGUAAUGGUAACGCGUCACCCUCUUAAGGAAAAGACUGCGGGUUCGAGUCCCGUACGGAACG [C5U U28A C34U G41A] was no more than 0.5. On to GUUCCGUUGGCAUAAUGGUAACGCGUAUCCCUCCUAAGGAGAAGACUGCGGGUUCGAGUCCCGUACCGAACG [G12A C27A G67C], for which the yeast fitness turned out to be 0.548.

With GUUCCGUUGGCGUAAUGGUAACGCGUCUUCCUCCUAAGGAGAAGACUGCGGGUUCGAGUCCCGUACGGUACG [C29U A69U], the yeast fitness is 0.868. With GUUCGGUUAGCGUAAUGGUAACGCGUCUCCCUCCUAAGGAGAGGACUCCGGGUUCGAGUCCCGUACGGAACG [C5G G9A A43G G48C] the figure was no more than 0.5; with GUUCCGUUGGCGUAAUGGUAACGAGUCUCCCUACUAAGGAGAAGAUUGCGGGUUCGAGUCCCGUACGGAACG [C24A C33A C46U], 0.534; with GUCCCGUUGGCGUACUGGUAACGCGUCUCCCUCCUAAGGAGAAGACGGCGGGUACGAAUCCCGUACGGAACG [U3C A15C U47G U54A G58A], no more than 0.5. Take GUUCGGCUGGUGUAAUGGUAACGCAUCUCCCUCCUAAGGAGAAGACUGCGGGUUCGAGUCCCGUACGGAACG [C5G U7C C11U G25A]: the yeast fitness is no more than 0.5. With GUUUGGUUGGCGUAAUGGUAACGCGUCUGCGUCCUACGGAGAAGACUGCGGGUUCGAGUCCCGUAAGGAACG [C4U C5G C29G C31G A37C C66A] the figure was 0.66; with GUUCCGUUGGCGUCAUGGUAACGCGUCUCUCUCCUAAGGAGAGGACUGCGGGUUCGAGUCCCGUACGGAACG [A14C C30U A43G], no more than 0.5.

Take GUUCCGUUGGUGUAAUGGCAACGCGUGUCCCUCCUAAGGAGAAGACUGCGGGUUCGAGUCCCGUACGGAACG [C11U U19C C27G]: the yeast fitness is 0.66.

Take GUUCCGUUGGCGUAAUGGUAACGCGUCUCCCUCCUAAGGAGAAGACUGCGGGUUCGAGCCCCGUACGGAACG [U59C]: the yeast fitness was found to be 1. With GUUCCGUUGGCGUAAUGGCCACGCGUCUCCGUCCUAAGGAGAAGACUGCGGGUUCGAGUCCCGUACGGACCG [U19C A20C C31G A70C] the figure was no more than 0.5; with GUUCCGUUGCCGUAAUGGUAACCCGUCUCCCUCCUAAGGAGAAGACUGCGGGUUCGAGUCCCGUCCGGAACG [G10C G23C A65C], no more than 0.5.

GUUCCCUUGGCGUAAUGGUAAGGCGUCUCCCUCCUAAGGAGAAGACUGCGGGUUCGAGUCCCGUACGGAACG [G6C C22G]: the yeast fitness turned out to be 0.761. With GUUCCCUUGGCGUAAUGGUAACGCGUCUCUCUCCUAAGGAGAAGACUGCGGGUUCGAGGCACGUACGGAACG [G6C C30U U59G C61A] the figure was 0.575; with GUCCCGUUGGCGUAAUGGUAACGAGUCUCCCUCCUAAGGAGAAGACUGCGGGUUCGAGUCCCGUAUGGAACG [U3C C24A C66U], no more than 0.5. The value for GUUCCGUUGGCGUAAUGGUAACGCGUCUCGCUCCUAAGGAGAAGACUGCGGGUUCGAGUUCCGUGCGGAACG [C30G C60U A65G] was no more than 0.5. The value for GUUCCGUUGGCGUAAUGGUAAGGCGUGUCCCUCCUAAGGAGAAGACUGCGGGUUCGAGUCCCGUACGGAACG [C22G C27G] was 0.597; that for GUUCCGUUGGCGUAAUGGUAACGCGUCUCCCUGCUAAGGAGAAGACUGCGGGUUCGAGUCACGUACGGAACG [C33G C61A] was 0.607. Turning to GUUCCGUUGGCGUAAUGGUAACGCGUCUCCCUCCUACGGAGAAGAUUGCGGGUUCGAGACCCGUACGGAACG [A37C C46U U59A], the yeast fitness is no more than 0.5.

As to GUUCCGUUGGCGUAAUGGUAAAACGUCUCCCUUCUAAGGAGUAGACUGCGGGUUCGAGUCCCGUACGGUACG [C22A G23A C33U A42U A69U], the yeast fitness was no more than 0.5.

With GUUCCGUUGGUGUGAUGGUAACGCGUUUCCUUCCUCAGGAGAACGCUGCGGGUUCCAGUCCCGUACGGAACG [C11U A14G C27U C31U A36C G44C A45G G56C], the yeast fitness was no more than 0.5.

Consider GUUCCGUUGGCGUACUGGUAAAGCCUCACCCUCCUUAGGAGAAGACUGCGGGUUCGCGUCCCGUCCGCAACG [A15C C22A G25C U28A A36U A57C A65C G68C], for which the yeast fitness was 0.568. With GUUCCGUUGGCGUAAUGGUAACGCGAUUCCCUCCUAAGGAGAAGACUGCGGGUUCGAGCCCCGUGCGGAACG [U26A C27U U59C A65G] the figure was 0.65. With GUUCCGAUGGCGUAAUGGUCACGCGUCUUCCUGCUAAGGAGAAGACUGCGGGUUCGAGUCCCGUACGGAACG [U7A A20C C29U C33G] the figure was 0.638; with GUUCCGUUGGCGUAAUGGUAACGCGUCUGCCUCCUAAGGAGAAGACUGCGGGUUUGAGUCCUGUACGGAACG [C29G C55U C62U], 0.567. Regarding GUUCCGUUGGCGCAAUGGUAACGCGUCUCCCUCCCAAGGAGAAGACUACGGGUUCGAGUACCGUACGGAACG [U13C U35C G48A C60A], the yeast fitness is no more than 0.5.

On to GUUCUGUUGGCGUAAUGGUAACGCGUCUCCAUCCUAAGGAGAAGCCUGCGGGUUCGAGUCCCGUACGGAACG [C5U C31A A45C], for which the yeast fitness was 0.681.

With GUUCGGUUGGCGUAAUGGUAACGCGUCUCUCUCCUAAGGAGAAGACUGCGGGUUCGAGUCCCGUUCGGAACG [C5G C30U A65U], the yeast fitness was no more than 0.5. The value for GUUCCGUUGGCGUAAUGGUAACGCGUUUCCCUCCUAAGGAGAAGACUGCGGGUUCGAAUCCCAUACGGAACG [C27U G58A G63A] was 0.53. For the variant GUUCCGUUGGCGUAAUGGUAACGCGUCUCUCUCCUAAGGAGAAGACUGUGGGUACGAGUCCCGUACGGAACG [C30U C49U U54A], the yeast fitness is no more than 0.5. The value for GUUCCAUUGGCGUAAUGGUAUCGCGGCUCCCUCCUAAGGAGAAGACUGCGGGUUCGAGUCCCGUACGGACCG [G6A A21U U26G A70C] was 0.569; that for GUUCCGUUGGCGUAACGGUAACGCGUCUCCCUCCUAAGGCGAAGACUGCGGGUUCGUGUCCCGUACGAAACG [U16C A40C A57U G68A] was 0.641; that for GUUCCGUUCGCGUUAUGGUACCGCGUCUCCCUCCUAAGGAGAAGACUGCGGGUUCGAGUCACGUACGGAACG [G9C A14U A21C C61A] was 0.81.
